Assay outcomes deposited in PubChem by several laboratories.
C8 TRAIL sens – caspase-8 TRAIL sensitization; inhibition (viability loss, TRAIL sensitization), % at 10 µM; actives 1% (n = 360,000); NB7+C8 cells + TRAIL, ATPlite viability luminescence;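 active means compounds causing at least 50% loss of cell viability in the single-dose screen, relative to plate controls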
FLuc inh counter – counter-screen for luciferase assay inhibitors: firefly luciferase inhibition; P08659; ATPLite firefly luciferase biochemical luminescence, 10 min; inhibition, % at 10 µM; actives 1.5% (n = 200,000); AID 1006;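 active means inhibition above about 50% when tested at 10 µM, limit read from the data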
Target sequence (P08659 whole entry, looked up): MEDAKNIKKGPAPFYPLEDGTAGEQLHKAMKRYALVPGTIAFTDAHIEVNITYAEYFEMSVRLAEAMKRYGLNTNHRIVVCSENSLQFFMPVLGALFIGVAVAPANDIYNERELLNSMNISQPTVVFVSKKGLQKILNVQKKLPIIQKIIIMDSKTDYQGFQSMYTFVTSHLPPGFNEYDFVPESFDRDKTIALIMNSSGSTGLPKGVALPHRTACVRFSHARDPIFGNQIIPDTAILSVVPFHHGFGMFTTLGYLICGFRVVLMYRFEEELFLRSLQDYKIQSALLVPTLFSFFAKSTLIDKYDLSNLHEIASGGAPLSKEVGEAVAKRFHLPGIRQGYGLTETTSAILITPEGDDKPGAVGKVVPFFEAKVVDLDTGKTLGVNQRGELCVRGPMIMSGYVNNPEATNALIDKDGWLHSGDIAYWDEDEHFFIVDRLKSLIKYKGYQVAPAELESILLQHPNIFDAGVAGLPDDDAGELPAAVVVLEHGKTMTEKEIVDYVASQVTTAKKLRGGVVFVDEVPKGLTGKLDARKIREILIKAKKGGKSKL
PPC-1+TRAIL kill – PPC-1 cancer cell killing with TRAIL present; cell killing (% activity), % at 4 µM or 5 µM; PPC-1 cells + TRAIL, ATPLite viability luminescence; actives 0.41% (n = 220,000);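 active means cell killing above 50% in the first pass at 4 µM, then a duplicate retest at 5 µM averaging 50% or more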
Platelet DG rel – modulates dense granule release in human platelets | actives 0.22% (n = 300,000) | inhibition, %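 (compounds screened at 7.5 µM in platelet-rich plasma)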 | human platelet-rich plasma, SFLLRN dense granule ATP release, luminescence;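 active means mean replicate score, as percent of positive control, at or above 50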
FLuc act counter – firefly luciferase counter-screen for stimulation assays | 200,000 tested, under 10 active | P08659 | activation factor at 10 µM | ATPlite luciferase biochemical, luminescence, 10 min; 0 = ATP-free wells, 1 = DMSO control;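 active means luciferase activation factor, scaled between plate controls, of at least 2 with compound at 10 µM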
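Material: Luciferase/luciferin reagent mix; Doses: test compounds dosed from 2 mM stocks in 100% DMSO; Schedule: 10 min incubation after luciferase reagent addition, room temperature; Measured by: luminescence from luciferase reaction; Read-out: luminescence gain marking luciferase activators.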
A number is an active result; 0 = inactive; - = not tested or not shown. The list is not random: actives were taken first. Their share in the collection is about 1.6%.

SMILES | C8 TRAIL sens | FLuc inh counter | PPC-1+TRAIL kill | Platelet DG rel | FLuc act counter
CC1CCCCC1NC(=O)C1CCC(CNS(=O)(=O)c2ccc3c(c2)C(C)(C)C(=O)N3C)CC1 (stereo not drawn) | 0 | - | - | - | -
Cc1ccc(/C=C/c2nc3ccccc3[nH]2)o1 | 0 | 86 | 0 | 0 | 0
O=[N+]([O-])c1ccc(Cl)c(S(=O)(=O)Nc2cccc(-c3ccc(N4CCOCC4)nn3)c2)c1 | 58 | - | - | 0 | -
C=CCn1c(C)cc(C(=O)COC(=O)[C@@H](NC(=O)c2ccccc2Cl)C(C)C)c1C | 85 | 96 | 77 | 0 | 0
CCOC(=O)C1CCCN(C(=O)/C=C/c2ccc(Cl)cc2)C1 (stereo not drawn) | 0 | 0 | 0 | 0 | 0
CNC[C@H](Cc1ccccc1)NC[C@@H](Cc1cccc2ccccc12)NCCc1ccc(C)cc1 | 95 | - | - | 0 | -
COc1ccc(C)cc1Nc1nc(N)c2cc(OC)c(OC)cc2n1 | 0 | - | - | 0 | -
COc1cc(/C=N/NC(=O)c2ccc3c(c2)OCCO3)cc(Br)c1O | 0 | - | - | 0 | -
CCc1ccc(OCc2nc(-c3ccccn3)no2)c(Br)c1 | 55 | 55 | 0 | 0 | 0
CCN(CC)c1ccc(Nc2cc3n(c(=O)n2)CCc2cc(OC)c(OC)cc2-3)cc1 | 0 | - | - | 0 | -
COC(=O)C1(C(F)(F)F)N=C2Sc3ccccc3N2C(N2CCOCC2)=N1 (stereo not drawn) | 0 | 0 | 0 | 105 | 0
O=C(Nc1ccc2ccccc2c1)c1ccc(Cl)cc1Cl | 61 | - | 0 | 0 | -
CCCCn1nnnc1C1(C)CCC(=O)N1Cc1cccc(F)c1 (stereo not drawn) | 0 | - | - | - | -
Cc1nn2c(N)c(-c3ccccc3)cnc2c1-c1ccc(Cl)cc1 | 0 | - | - | 0 | -
O=c1c2sc(-c3ccccc3)cc2nc2n1CCCCC2 | 0 | - | 0 | 0 | -
Fc1ccc(-c2nc3n(n2)Cc2ccccc2-3)cc1 | 57 | 75 | 0 | - | 0
Cc1cccc(NS(=O)(=O)c2ccc3c(c2)Cc2cc(S(=O)(=O)Nc4cccc(C)c4C)ccc2-3)c1C | 60 | 0 | 0 | - | 0
CCOC(=O)C1C(c2cc(OC)c(O)c(OC)c2)NC(=S)NC1(O)C(F)(F)F (stereo not drawn) | 0 | 0 | 53 | 0 | 0
Cc1ccc(C(=O)c2ccc(C)cc2)cc1 | 0 | 0 | 0 | 0 | 0
O=C1c2cc(F)ccc2-n2c1nc1ccccc1c2=O | 55 | - | - | 0 | -
Nc1ccc(Sc2cc(Cl)nc(N)n2)cc1 | - | 0 | 0 | 0 | 0
Cc1cc2nc3c(c(=O)n2[nH]1)CCCC3 | 0 | 0 | 0 | 0 | 0
COc1ccc(S(=O)(=O)N2CCN(c3ccccc3OC)CC2)cc1 | 0 | - | - | 0 | -
CC(=O)c1cccc(NC(=O)C2Cc3c(-c4ccccc4Oc4ccccc4)ccnc3O2)c1 (stereo not drawn) | 0 | - | - | - | -
COc1cc(/C=N/Nc2nc(Nc3ccccc3)nc(N3CCCCC3)n2)ccc1OCC(=O)O | 0 | 50.8 | 0 | 0 | 0
SMILES | C8 TRAIL sens | FLuc inh counter | PPC-1+TRAIL kill | Platelet DG rel | FLuc act counter
CCc1ccc([C@@H]2CC(=O)[C@@H]3CN(S(=O)(=O)c4ccc(Cl)cc4)[C@H](c4ccc(C)cc4)C[C@@H]3N2S(=O)(=O)c2ccc(C)cc2)cc1 | 0 | - | - | - | -
Oc1ccc(N=Nc2ccc3c(c2)OCCO3)c2cccnc12 | 0 | 0 | 0 | 0 | 0
N#C/C(=N\Nc1ccc(F)cc1)C(=N)N1CCCCC1 | 0 | 55 | 0 | 0 | 0
CC(C)CC1C(=O)N(Cc2cn(Cc3ccco3)nn2)CCS(=O)(=O)N1Cc1ccc(-c2cccc(N(C)C)c2)cc1 (stereo not drawn) | 0 | - | - | - | -
CC(C)N(C)c1ncnc2c1ncn2[C@H]1CN(Cc2ccc(-c3ccccc3)cc2)C[C@@H](CO)O1 | 0 | - | - | - | -
O=Nc1c(O)c2ccccc2c2ccccc12 | 91.9 | - | - | 0 | -
COc1cccc(C=Nc2ccc(N3CCOCC3)cc2)c1O | 0 | - | - | 0 | -
Cn1cccc1C(=O)OCc1csc(-c2ccccc2)n1 | 0 | 61 | 0 | 0 | 0
COc1cccc(/C=N/N2CCOCC2)c1O | 0 | 63 | 0 | 0 | 0
COc1cc(/C=N/NC(N)=O)ccc1OCC(=O)Nc1ccc(C)c(C)c1 | 0 | 0 | 0 | 56 | 0
COCC(=O)N[C@H]1CC[C@@H](CC(=O)NCc2ccccc2OC)O[C@@H]1CO | 0 | - | - | - | -
COc1ccc(CN2CCC2(C)C(=O)NCc2ccc3c(c2)OCO3)c2ccccc12 (stereo not drawn) | 0 | - | - | - | -
COc1ccc2sc3ccccc3c(=O)c2c1 | 0 | 0 | 0 | 0 | 0
C=CCOc1ccc(/C=C/C(C)=N\O)cc1 | 61 | 61 | 0 | 0 | 0
COc1cccc2cc(-c3nc4ccccc4o3)c(=O)oc12 | 0 | 60 | 0 | 0 | 0
COc1ccc(-n2ncc3c(NC(C)C)ncnc32)cc1 | 0 | 77 | 0 | 0 | 0
O=C(Nc1cccc(O)c1)c1cc(-c2ccccc2Cl)on1 | 70 | - | - | 0 | -
COc1cccc(N/C=C/C(=O)c2ccc(Br)cc2)c1 | 0 | - | - | - | -
CC(=O)Nc1ccc2nc(-c3cccs3)[nH]c2c1 | 0 | 51.6 | 0 | 0 | 0
C=C1C(=O)OC2C=C(CO)C3OC3C3OC3(C)CC(OC(=O)/C(=C/C)COC(C)=O)C12 (stereo not drawn) | 63.4 | - | - | - | -
O=C(Nc1ccc(N2CCN(C(=O)c3ccccc3)CC2)cc1)c1ccc([N+](=O)[O-])o1 | 70 | 0 | 0 | 0 | 0
Cc1cccc(N2CCN(C(=S)Nc3ccc4nc(N5CCN(C)CC5)cc(C)c4c3)CC2C)c1 (stereo not drawn) | 67 | 0 | 0 | 0 | 0
C=C(C)c1cc2c(ccc3ccc(=O)oc32)o1 | 87 | - | - | - | -
O=C(CSc1nnc(NC(=O)c2ccccc2)s1)NC1CCCC1 | 57 | - | - | 0 | -
COc1ccccc1C1Nc2cccc3cccc(c23)N1 | 0 | 0 | 0 | 0 | 0
SMILES | C8 TRAIL sens | FLuc inh counter | PPC-1+TRAIL kill | Platelet DG rel | FLuc act counter
CCOC(=O)CNC(=O)N1C[C@H]2CON(C)[C@H]2C[C@H]1c1ccccc1Br | 0 | - | - | - | -
COc1ccc(Cc2nnc(N/N=C/c3ccc(O)cc3O)[nH]c2=O)cc1OC | 51 | 0 | 0 | 0 | 0
COc1ccc(-c2coc3c(C(=O)NCc4ccc(OC)c(OC)c4)cccc23)c(C)c1 | 0 | - | - | - | -
COc1ccc(C2CC(c3cccs3)=NN2C(=O)c2ccccc2)cc1OC (stereo not drawn) | 0 | - | - | 0 | -
COc1cc(/C=C/c2ccc3c([N+](=O)[O-])cccc3n2)ccc1OCC(=O)O | 0 | - | 0 | 0 | -
COc1ccc(CCNC(=O)c2cc([C@@H](NC(=O)OC(C)(C)C)C(C)C)sc2N)cc1OC | 0 | - | - | - | -
COC(=O)c1nn(-c2ccc3c(c2)CCN3C(C)=O)cc1O | 81 | 94 | 76 | 52 | 0
O=C(N1CCOCC1)N1CCN(c2nc(-c3ccccc3)cs2)CC1 | 0 | 0 | 0 | 0 | 0
CCOC(=O)C1=CCC(c2cc3ccc(OC)cc3n2C(=O)OC(C)(C)C)NC1 (stereo not drawn) | 0 | - | - | - | -
Cc1cccc(NC(=O)c2nc[nH]c2C(=O)N[C@@H](CCCCNC(=O)OC(C)(C)C)C(=O)OC(C)(C)C)c1 | 51 | - | 0 | 0 | -
CCc1ccc(/C=C2\SC(=S)N(CCCC(=O)N3CCN(C)CC3)C2=O)cc1 | 87 | - | - | - | -
COc1cc2nc(N(CCCN(C)C)C(=O)c3ccc(S(=O)(=O)N4CCc5ccccc5C4)cc3)sc2cc1OC | 0 | - | - | 0 | -
Nc1ncnc2c1ncn2C1OC(CO)C2OC21 (stereo not drawn) | 0 | - | - | - | -
CCOc1ccc(NC(=O)Nc2cccnc2)cc1 | 58.5 | 77.0 | 0 | 0 | 0
